Measured values published in ChEMBL document CHEMBL3286113, “New potent antibacterial oxazolidinone (MRX-I) with an improved class safety profile” (J Med Chem, 2014).
pIC50: −log10 of the molar value. Converted amounts (≈) assume the structure as drawn.

Key:
Staphylococcus aureus [1] = assay: Antibacterial activity against methicillin-resistant Staphylococcus aureus isolate 0612 in po dosed mouse systemic infection model; assay type: functional; conditions: isolate 0612, po
Rattus norvegicus [2] = assay: Toxicity in female rat assessed as effect on platelet count at 100 mg/kg/day, po bid administered for 4 weeks (reference value: 654.6 x 10^9/L); assay type: organism-based; set-up: route oral; conditions: in vivo, 672 h
Rattus norvegicus [3] = assay: Toxicity in female rat assessed as effect on hemoglobin level at 100 mg/kg/day, po bid administered for 4 weeks (reference value: 141.8 g/L); assay type: organism-based; set-up: route oral; conditions: in vivo, 672 h
Streptococcus pneumoniae [4] = assay: Bactericidal activity against penicillin-resistant Streptococcus pneumoniae; assay type: functional
[5] = test system: Staphylococcus saprophyticus; assay: Antibacterial activity against Staphylococcus saprophyticus; assay type: functional
Streptococcus pyogenes [6] = assay: Antibacterial activity against Streptococcus pyogenes; assay type: functional
Streptococcus mitis = assay: Antibacterial activity against Streptococcus mitis; assay type: functional
Staphylococcus aureus [7] = assay: Antibacterial activity against methicillin-resistant Staphylococcus aureus isolate 0605 in po dosed mouse systemic infection model; assay type: functional; conditions: isolate 0605, po
[8] = test system: Streptococcus constellatus; assay: Antibacterial activity against Streptococcus constellatus; assay type: functional
Enterococcus = assay: Bacteriostatic activity against vancomycin-sensitive Enterococcus; assay type: functional
Enterococcus faecium [9] = assay: Bacteriostatic activity against vancomycin-resistant Enterococcus faecium; assay type: functional
Streptococcus pneumoniae [10] = assay: Antibacterial activity against penicillin-resistant Streptococcus pneumoniae isolate 0613 in po dosed mouse systemic infection model; assay type: functional; conditions: isolate 0613, po
Rattus norvegicus [11] = assay: Toxicity in female rat assessed as effect on neutrophil count at 100 mg/kg/day, po bid administered for 4 weeks (reference value: 22.4%); assay type: organism-based; set-up: route oral; conditions: in vivo, 672 h
Rattus norvegicus [12] = assay: Toxicity in female rat assessed as effect on mean corpuscular volume at 100 mg/kg/day, po bid administered for 4 weeks (reference value: 53.72 fL); assay type: organism-based; set-up: route oral; conditions: in vivo, 672 h
Staphylococcus aureus [13] = assay: Antibacterial activity against methicillin-resistant Staphylococcus aureus by broth microdilution method; assay type: functional
Method in brief: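 MIC determined against methicillin-resistant S. aureus strain SAU1009.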

Staphylococcus aureus [14] = assay: Antibacterial activity against methicillin-sensitive Staphylococcus aureus ATCC 29213; assay type: functional
Enterococcus faecium [15] = assay: Bacteriostatic activity against vancomycin-sensitive Enterococcus faecium; assay type: functional
Rattus norvegicus [16] = assay: Toxicity in female rat assessed as effect on WBC count at 100 mg/kg/day, po bid administered for 4 weeks (reference value: 3.66 x 10^9/L); assay type: organism-based; set-up: route oral; conditions: in vivo, 672 h
Streptococcus anginosus = assay: Antibacterial activity against Streptococcus anginosus; assay type: functional
Streptococcus pyogenes [17] = assay: Antibacterial activity against Streptococcus pyogenes isolate 556; assay type: functional
Streptococcus sanguinis = assay: Antibacterial activity against Streptococcus sanguinis; assay type: functional
Staphylococcus [18] = assay: Antibacterial activity against beta-lactamase-negative Staphylococcus; assay type: functional
Rattus norvegicus [19] = assay: Toxicity in female rat assessed as effect on hematocrit level at 100 mg/kg/day, po bid administered for 4 weeks (reference value: 39.08%); assay type: organism-based; set-up: route oral; conditions: in vivo, 672 h
Staphylococcus aureus [20] = assay: Antibacterial activity against methicillin-resistant Staphylococcus aureus by agar dilution method; assay type: functional
Method in brief: (§1)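 MIC determined by agar dilution across S. aureus/MRSA isolates; MIC90 is the concentration inhibiting 90% of strains tested.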

[21] = Myelosuppression activity against human CD34-positive blood stem/progenitor cells assessed as growth inhibition after 9 to 10 days by CellTiter-Glo luminescent assay
[22] = test system: Staphylococcus epidermidis; assay: Antibacterial activity against methicillin-resistant Staphylococcus epidermidis; assay type: functional
Streptococcus pneumoniae [23] = assay: Antibacterial activity against penicillin intermediate-sensitive Streptococcus pneumoniae ATCC 49619 clinical isolate in po dosed mouse systemic infection model; assay type: functional; conditions: ATCC 49619, po
Streptococcus agalactiae = assay: Antibacterial activity against Streptococcus agalactiae; assay type: functional
Rattus norvegicus [24] = assay: Toxicity in female rat assessed as effect on RBC count at 100 mg/kg/day, po bid administered for 4 weeks (reference value: 7.28 x 10^12/L); assay type: organism-based; set-up: route oral; conditions: in vivo, 672 h
Enterococcus faecalis [25] = assay: Bacteriostatic activity against vancomycin-sensitive Enterococcus faecalis; assay type: functional
[26] = test system: Streptococcus dysgalactiae subsp. equisimilis; assay: Antibacterial activity against Streptococcus equisimilis; assay type: functional
Staphylococcus aureus [27] = assay: Antibacterial activity against Staphylococcus aureus by agar dilution method; assay type: functional; method in brief: as §1
[28] = molecular target: T1, Amine oxidase [flavin-containing] A (Homo sapiens, UniProt P21397); assay: Inhibition of MAO-A (unknown origin) using tyramine as substrate after 30 to 60 mins by fluorescence plate reader analysis
T1 sequence (P21397 whole entry): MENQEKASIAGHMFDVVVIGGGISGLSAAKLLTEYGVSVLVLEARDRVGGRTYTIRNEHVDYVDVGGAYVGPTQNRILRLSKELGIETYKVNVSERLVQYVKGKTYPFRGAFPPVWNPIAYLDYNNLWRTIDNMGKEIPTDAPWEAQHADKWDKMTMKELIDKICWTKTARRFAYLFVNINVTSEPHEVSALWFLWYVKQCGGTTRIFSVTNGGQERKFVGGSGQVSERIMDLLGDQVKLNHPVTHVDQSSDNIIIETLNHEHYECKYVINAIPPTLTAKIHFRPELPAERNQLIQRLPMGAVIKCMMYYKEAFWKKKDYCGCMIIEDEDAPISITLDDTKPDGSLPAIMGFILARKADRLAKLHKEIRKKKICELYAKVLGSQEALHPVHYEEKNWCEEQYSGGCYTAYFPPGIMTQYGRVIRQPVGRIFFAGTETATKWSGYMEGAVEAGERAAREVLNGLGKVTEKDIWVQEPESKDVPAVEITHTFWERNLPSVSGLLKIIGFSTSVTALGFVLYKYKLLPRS

Streptococcus pneumoniae [29] = assay: Antibacterial activity against penicillin-sensitive Streptococcus pneumoniae isolate 0806 in po dosed mouse systemic infection model; assay type: functional; conditions: isolate 0806, po
Enterococcus faecalis [30] = assay: Antibacterial activity against vancomycin-resistant Enterococcus faecalis isolate EFL 4041 in po dosed mouse systemic infection model; assay type: functional; conditions: isolate EFL 4041, po
Staphylococcus aureus [31] = assay: Antibacterial activity against methicillin-sensitive Staphylococcus aureus ATCC 29213 in po dosed mouse systemic infection model; assay type: functional; conditions: ATCC 29213, po
Staphylococcus aureus [32] = assay: Antibacterial activity against methicillin-sensitive Staphylococcus aureus; assay type: functional
Rattus norvegicus [33] = assay: Toxicity in female rat assessed as effect on lymphocyte count at 100 mg/kg/day, po bid administered for 4 weeks (reference value: 74.8%); assay type: organism-based; set-up: route oral; conditions: in vivo, 672 h
Staphylococcus aureus [34] = assay: Antibacterial activity against Staphylococcus aureus in po dosed mouse septicemia model; assay type: functional
Staphylococcus aureus [35] = assay: Antibacterial activity against methicillin-sensitive Staphylococcus aureus isolate 15 in po dosed mouse systemic infection model; assay type: functional; conditions: isolate 15, po
Rattus norvegicus [36] = assay: Toxicity in female rat assessed as effect on mean corpuscular hemoglobin level at 100 mg/kg/day, po bid administered for 4 weeks (reference value: 19.5 pg); assay type: organism-based; set-up: route oral; conditions: in vivo, 672 h
Streptococcus pyogenes [37] = assay: Antibacterial activity against Streptococcus pyogenes isolate 556 in po dosed mouse systemic infection model; assay type: functional; conditions: isolate 556, po
Enterococcus faecalis [38] = assay: Antibacterial activity against vancomycin-sensitive Enterococcus faecalis ATCC 29212 in po dosed mouse systemic infection model; assay type: functional; conditions: ATCC 29212, po
[39] = test system: Staphylococcus epidermidis; assay: Antibacterial activity against methicillin-sensitive Staphylococcus epidermidis; assay type: functional
Rattus norvegicus [40] = assay: Toxicity in female rat assessed as effect on reticulocyte count at 100 mg/kg/day, po bid administered for 4 weeks (reference value: 1.48%); assay type: organism-based; set-up: route oral; conditions: in vivo, 672 h
Enterococcus faecalis [41] = assay: Antibacterial activity against vancomycin-sensitive/high-level gentamycin-resistant Enterococcus faecalis isolate HH22 in po dosed mouse systemic infection model; assay type: functional; conditions: EnGen0297, po
Streptococcus pneumoniae [42] = assay: Bactericidal activity against penicillin-sensitive Streptococcus pneumoniae; assay type: functional
Streptococcus pneumoniae [43] = assay: Bactericidal activity against penicillin intermediate-sensitive Streptococcus pneumoniae; assay type: functional
[44] = test system: Staphylococcus haemolyticus; assay: Antibacterial activity against Staphylococcus haemolyticus; assay type: functional
Staphylococcus [45] = assay: Antibacterial activity against coagulase-negative Staphylococcus; assay type: functional
Staphylococcus aureus [46] = assay: Antibacterial activity against linezolid-resistant Staphylococcus aureus isolate 4184; assay type: functional

CC(=O)NC[C@H]1CN(c2ccc(N3CCOCC3)c(F)c2)C(=O)O1 [LINEZOLID]
ED50 (Staphylococcus aureus [1]): 8.7 mg/kg
Activity (Rattus norvegicus [2]): 487.4 ×10⁹ /L
Activity (Rattus norvegicus [3]): 112.8 g/L
MIC50 (Streptococcus pneumoniae [4]): 0.5 µg/mL (≈ 1.48 µM)
MIC90 (Streptococcus pneumoniae [4]): 0.5 µg/mL (≈ 1.48 µM)
MIC50 [5]: 1 µg/mL (≈ 2.96 µM)
MIC90 [5]: 1 µg/mL (≈ 2.96 µM)
MIC50 (Streptococcus pyogenes [6]): 1 µg/mL (≈ 2.96 µM)
MIC90 (Streptococcus pyogenes [6]): 1 µg/mL (≈ 2.96 µM)
MIC50 (Streptococcus mitis): 1 µg/mL (≈ 2.96 µM)
MIC90 (Streptococcus mitis): 1 µg/mL (≈ 2.96 µM)
ED50 (Staphylococcus aureus [7]): 10.2 mg/kg
MIC50 [8]: 1 µg/mL (≈ 2.96 µM)
MIC90 [8]: 1 µg/mL (≈ 2.96 µM)
MIC50 (Enterococcus): 1 µg/mL (≈ 2.96 µM)
MIC90 (Enterococcus): 1 µg/mL (≈ 2.96 µM)
MIC (Enterococcus faecium [9]): 1 µg/mL (≈ 2.96 µM)
MIC50 (Enterococcus faecium [9]): 1 µg/mL (≈ 2.96 µM)
MIC90 (Enterococcus faecium [9]): 1 µg/mL (≈ 2.96 µM)
ED50 (Streptococcus pneumoniae [10]): 9.3 mg/kg
Activity (Rattus norvegicus [11]): 13%
Activity (Rattus norvegicus [12]): 54.74 fL
MIC90 (Staphylococcus aureus [13]): 2 µg/mL (≈ 5.93 µM)
MIC (Staphylococcus aureus [14]): 1 µg/mL (≈ 2.96 µM)
MIC50 (Enterococcus faecium [15]): 1 µg/mL (≈ 2.96 µM)
MIC90 (Enterococcus faecium [15]): 1 µg/mL (≈ 2.96 µM)
Activity (Rattus norvegicus [16]): 1.9 ×10⁹ /L
MIC50 (Streptococcus anginosus): 0.5 µg/mL (≈ 1.48 µM)
MIC90 (Streptococcus anginosus): 1 µg/mL (≈ 2.96 µM)
MIC (Streptococcus pyogenes [17]): 1 µg/mL (≈ 2.96 µM)
MIC (Streptococcus sanguinis): 0.06 µg/mL (≈ 0.178 µM)
MIC50 (Staphylococcus [18]): 0.5 µg/mL (≈ 1.48 µM)
MIC90 (Staphylococcus [18]): 1 µg/mL (≈ 2.96 µM)
Activity (Rattus norvegicus [19]): 30.18%
MIC50 (Staphylococcus aureus [20]): 1 µg/mL (≈ 2.96 µM)
MIC90 (Staphylococcus aureus [20]): 1 µg/mL (≈ 2.96 µM)
IC50 [21]: 6.3 µg/mL (≈ 18.7 µM)
MIC50 [22]: 0.5 µg/mL (≈ 1.48 µM)
MIC90 [22]: 1 µg/mL (≈ 2.96 µM)
ED50 (Streptococcus pneumoniae [23]): 8.17 mg/kg
MIC (Streptococcus agalactiae): 1 µg/mL (≈ 2.96 µM)
MIC50 (Streptococcus agalactiae): 1 µg/mL (≈ 2.96 µM)
MIC90 (Streptococcus agalactiae): 1 µg/mL (≈ 2.96 µM)
Activity (Rattus norvegicus [24]): 5.52 ×10¹² /L
MIC50 (Enterococcus faecalis [25]): 1 µg/mL (≈ 2.96 µM)
MIC90 (Enterococcus faecalis [25]): 1 µg/mL (≈ 2.96 µM)
MIC [26]: 0.5 µg/mL (≈ 1.48 µM)
MIC50 [26]: 0.5 µg/mL (≈ 1.48 µM)
MIC90 [26]: 1 µg/mL (≈ 2.96 µM)
MIC90 (Staphylococcus aureus [27]): 8 µg/mL (≈ 23.7 µM)
pIC50 [28]: 4.62
ED50 (Streptococcus pneumoniae [29]): 16.8 mg/kg
ED50 (Enterococcus faecalis [30]): 6 mg/kg
ED50 (Staphylococcus aureus [31]): 9 mg/kg
MIC50 (Staphylococcus aureus [32]): 1 µg/mL (≈ 2.96 µM)
MIC90 (Staphylococcus aureus [32]): 1 µg/mL (≈ 2.96 µM)
Activity (Rattus norvegicus [33]): 86.2%
ED50 (Staphylococcus aureus [34]): 6.3 mg/kg
ED50 (Staphylococcus aureus [35]): 5.9 mg/kg
Activity (Rattus norvegicus [36]): 20.52 pg
ED50 (Streptococcus pyogenes [37]): 7.8 mg/kg
ED50 (Enterococcus faecalis [38]): 13.4 mg/kg
MIC50 [39]: 0.5 µg/mL (≈ 1.48 µM)
MIC90 [39]: 0.5 µg/mL (≈ 1.48 µM)
Activity (Rattus norvegicus [40]): 1.64%
ED50 (Enterococcus faecalis [41]): 5.6 mg/kg
MIC50 (Streptococcus pneumoniae [42]): 0.5 µg/mL (≈ 1.48 µM)
MIC90 (Streptococcus pneumoniae [42]): 1 µg/mL (≈ 2.96 µM)
MIC50 (Streptococcus pneumoniae [43]): 0.5 µg/mL (≈ 1.48 µM)
MIC90 (Streptococcus pneumoniae [43]): 0.5 µg/mL (≈ 1.48 µM)
MIC [44]: 0.5 µg/mL (≈ 1.48 µM)
MIC50 [44]: 0.5 µg/mL (≈ 1.48 µM)
MIC90 [44]: 1 µg/mL (≈ 2.96 µM)
MIC50 (Staphylococcus [45]): 0.5 µg/mL (≈ 1.48 µM)
MIC90 (Staphylococcus [45]): 1 µg/mL (≈ 2.96 µM)
MIC (Staphylococcus aureus [46]): > 16 µg/mL
